17 compounds from PubChem BioAssay can be followed below.

Active and inactive are the calls of the source.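 Rule for the calls, unless noted: active = GFP response above 150% of the DMSO level; inconclusive = fewer than 70 events counted for a yeast strain; inactive = the rest.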

Test [1] can be described thus: RPL19A-GFP modulators, yeast TOR pathway, confirmation, cell-based, S. cerevisiae, flow cytometry, cherry picks, mother/daughter gates (AID 2270;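 active = GFP response below 50% of the DMSO control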). The following applies: S. cerevisiae RPL19A-GFP strain, 3 h, at 10 µM, stronger effect = lower value, 100 = same GFP as DMSO wells.
Test [2] in a line: LAP4-GFP expression modulators in yeast, confirmation, cell-based, cherry picks, flow cytometry, mother/daughter gates (AID 2271;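 active = GFP response above 150% of the DMSO control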;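 note: ratio of sample to DMSO plate mean so 100% equals DMSO level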). The following applies: S. cerevisiae LAP4-GFP strain, 3 h, at 10 µM, stronger effect = higher value, 100 means same as DMSO control. An outline of the steps: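 material = Alexa 633-stained baker's yeast GFP-fusion strain | amount = 0.2 OD600 cells | schedule = 30 °C, 3 h compound incubation, rotating | signal = GFP by flow cytometry | measure = per-gate (all, mother, daughter) GFP response vs DMSO | controls = positive rapamycin (400 ng/mL), negative DMSO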

The nature of test [3]: modulators of MEP2-GFP levels in yeast, confirmation, S. cerevisiae, flow cytometry GFP, cherry picks (AID 2272;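 active = GFP response above 150% of the DMSO control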;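 note: ratio of well signal to plate DMSO mean so 100% equals DMSO level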). The settings on record: S. cerevisiae MEP2-GFP strain, 3 h, at 10 µM, stronger effect = higher value.
Test [4] is described as follows: AGP1-GFP expression modulators, hit retest, confirmation, cell-based, flow cytometry, S. cerevisiae, cherry picks (AID 2273).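 Note: median GFP channel fluorescence over the whole cell population gate.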 The following applies: S. cerevisiae AGP1-GFP strain, 3 h, at 10 µM.
Test [5] in a line: modulators of CIT2-GFP expression in yeast, confirmation, S. cerevisiae, GFP fusion, cherry picks, mother/daughter gates (AID 2274). The following applies: S. cerevisiae CIT2-GFP strain, flow cytometry, 3 h, at 10 µM, stronger effect = higher value.
The mark [6] stands for this setting: measured here: daughter cell gate.
Setting [7] is: measured here: mother cell gate.
[8] abbreviates: measured here: daughter cell gate response.
[9] abbreviates: measured here: mother cell gate response.

With `CC(=O)S[C@@H]1CC2=CC(=O)CC[C@]2(C)[C@H]2CC[C@@]3(C)[C@@H](CC[C@@]34CCC(=O)O4)[C@H]12`, the GFP response vs DMSO in test [1] was 101% (inactive); in test [1] (setting [6]) it was 99.2%; in test [1] (setting [7]) it was 100%; in test [3], 100% (inactive). Also, the GFP response relative to DMSO in test [2] was 97.4% (inactive); in test [2] (setting [8]), 97.2%; in test [2] (setting [9]), 98.3%. Also, the GFP response, % of DMSO in test [4] is 95.9% (inactive); in test [5], 99.1% (inactive); in test [5] (setting [6]) it was 96.5%; in test [5] (setting [7]) it was 98.7%.
For `CCCOc1ccc(C(=O)NNC(=S)NC(=O)c2ccco2)cc1`, the GFP response vs DMSO was 124% (inactive) in test [1], 111% in test [1] (setting [6]), 110% in test [1] (setting [7]) and 137% (inactive) in test [3]. Further, the GFP response relative to DMSO in test [2] is 175% (active); in test [2] (setting [8]), 148%; in test [2] (setting [9]), 167%. In addition, the GFP response, % of DMSO was 131% (inactive) in test [4], 134% (inactive) in test [5], 132% in test [5] (setting [6]) and 121% in test [5] (setting [7]).
For the compound `COc1cc(OC)cc(-c2nc(-c3ccccc3OC)no2)c1`, the GFP response vs DMSO in test [1] is 97.8% (inactive); in test [1] (setting [6]), 99.3%; in test [1] (setting [7]), 95.6%; in test [3] it was 114% (inactive). Also, the GFP response relative to DMSO was 97.7% (inactive) in test [2], 97.5% in test [2] (setting [8]) and 101% in test [2] (setting [9]). The GFP response, % of DMSO is 108% (inactive) in test [4], 107% (inactive) in test [5], 108% in test [5] (setting [6]) and 107% in test [5] (setting [7]).
Turning to `COc1cc(NC(=O)c2ccccc2[N+](=O)[O-])ccc1NC(=O)c1cc2ccccc2o1`, the GFP response vs DMSO is 101% (inactive) in test [1], 99.1% in test [1] (setting [6]), 101% in test [1] (setting [7]) and 103% (inactive) in test [3]. For the same compound, the GFP response relative to DMSO in test [2] is 97% (inactive); in test [2] (setting [8]), 97.5%; in test [2] (setting [9]), 97.3%. For the same compound, the GFP response, % of DMSO is 101% (inactive) in test [4], 97.3% (inactive) in test [5], 97.4% in test [5] (setting [6]) and 95.6% in test [5] (setting [7]).
In the case of `Cc1cccc(NC(=O)/C(C#N)=C/c2ccccc2Cl)n1`, the GFP response vs DMSO in test [1] is 91.2% (inactive); in test [1] (setting [6]), 91%; in test [1] (setting [7]), 86.6%; in test [3] it was 153% (inactive). Besides, the GFP response relative to DMSO in test [2] was 147% (inactive); in test [2] (setting [8]), 133%; in test [2] (setting [9]) it was 145%. In addition, the GFP response, % of DMSO in test [4] was 109% (inactive); in test [5] it was 112% (inactive); in test [5] (setting [6]) it was 117%; in test [5] (setting [7]), 103%.
Turning to `Cc1ccc(C(C(=O)NC2CCCCC2)N(CCCN2CCOCC2)C(=O)c2snc(C(N)=O)c2N)cc1` (configuration not stated), the GFP response vs DMSO in test [1] is 101% (inactive); in test [1] (setting [6]), 102%; in test [1] (setting [7]) it was 102%; in test [3], 99.5% (inactive). Also, the GFP response relative to DMSO in test [2] was 105% (inactive); in test [2] (setting [8]), 102%; in test [2] (setting [9]) it was 104%. Also, the GFP response, % of DMSO in test [4] was 104% (inactive); in test [5], 102% (inactive); in test [5] (setting [6]) it was 98.3%; in test [5] (setting [7]), 103%.
As to `O=C(NC(=S)NNC(=O)c1cnccn1)c1ccc(F)cc1`, the GFP response vs DMSO in test [1] was 110% (inactive); in test [1] (setting [6]), 91.7%; in test [1] (setting [7]), 105%; in test [3], 104% (inactive). Also, the GFP response relative to DMSO in test [2] was 259% (active); in test [2] (setting [8]) it was 234%; in test [2] (setting [9]), 254%. The GFP response, % of DMSO was 92.4% (inactive) in test [4], 99.1% (inactive) in test [5], 96.5% in test [5] (setting [6]) and 92.3% in test [5] (setting [7]).
Regarding `COc1cc(C(=O)ON=C2C3CC4CC(C3)CC2C4)cc(OC)c1OC`, the GFP response vs DMSO in test [1] was 97.4% (inactive); in test [1] (setting [6]), 97.6%; in test [1] (setting [7]), 95.6%; in test [3], 107% (inactive). Also, the GFP response relative to DMSO in test [2] is 108% (inactive); in test [2] (setting [8]), 102%; in test [2] (setting [9]), 111%. The GFP response, % of DMSO was 61.1% (inactive) in test [4], 145% (inactive) in test [5], 136% in test [5] (setting [6]) and 147% in test [5] (setting [7]).
Consider `COc1ccc(-c2noc(CCCc3ccccc3)n2)cc1OC`, for which the GFP response vs DMSO is 101% (inactive) in test [1], 98.7% in test [1] (setting [6]), 100% in test [1] (setting [7]) and 104% (inactive) in test [3]. Besides, the GFP response relative to DMSO in test [2] was 96.2% (inactive); in test [2] (setting [8]) it was 98.7%; in test [2] (setting [9]), 98.3%. For the same compound, the GFP response, % of DMSO is 104% (inactive) in test [4], 95.2% (inactive) in test [5], 94.8% in test [5] (setting [6]) and 96.6% in test [5] (setting [7]).
On to `CCN(CC)CCN(C(=O)c1ccc2c(c1)CCCC2)c1nc2cc(OC)c(OC)cc2s1`, for which the GFP response vs DMSO is 94.1% (inactive) in test [1], 96% in test [1] (setting [6]), 94.1% in test [1] (setting [7]) and 97.5% (inactive) in test [3]. In addition, the GFP response relative to DMSO was 98.8% (inactive) in test [2], 99.3% in test [2] (setting [8]) and 95.6% in test [2] (setting [9]). Also, the GFP response, % of DMSO was 101% (inactive) in test [4], 99.3% (inactive) in test [5], 102% in test [5] (setting [6]) and 98% in test [5] (setting [7]).
For the compound `O=S(=O)(/N=C(\Sc1ccc(Cl)cc1)c1ccccc1)c1ccccc1`, the GFP response vs DMSO in test [1] was 93.1% (inactive); in test [1] (setting [6]), 94.4%; in test [1] (setting [7]) it was 90.2%; in test [3], 99.3% (inactive). Also, the GFP response relative to DMSO in test [2] was 182% (active); in test [2] (setting [8]), 145%; in test [2] (setting [9]), 178%. The GFP response, % of DMSO in test [4] is 101% (inactive); in test [5] it was 90.3% (inactive); in test [5] (setting [6]), 92.3%; in test [5] (setting [7]), 83.7%.
On to `CCCCNc1c(-c2ccc(SC(C)CC)cc2)nc2ccccn12` (configuration not stated), for which the GFP response vs DMSO was 94.2% (inactive) in test [1], 88.6% in test [1] (setting [6]), 95.8% in test [1] (setting [7]) and 109% (inactive) in test [3]. Further, the GFP response relative to DMSO is 120% (inactive) in test [2], 114% in test [2] (setting [8]) and 124% in test [2] (setting [9]). Also, the GFP response, % of DMSO in test [4] was 93.3% (inactive); in test [5], 92.6% (inactive); in test [5] (setting [6]), 89.9%; in test [5] (setting [7]), 91.4%.
Regarding `COCc1nnc(NC(=O)c2ccc(S(=O)(=O)N(C)C3CCCCC3)cc2)o1`, the GFP response vs DMSO is 97.6% (inactive) in test [1], 98.6% in test [1] (setting [6]), 97.2% in test [1] (setting [7]) and 102% (inactive) in test [3]. Moreover, the GFP response relative to DMSO in test [2] was 103% (inactive); in test [2] (setting [8]), 102%; in test [2] (setting [9]) it was 104%. In addition, the GFP response, % of DMSO was 97.8% (inactive) in test [4], 103% (inactive) in test [5], 103% in test [5] (setting [6]) and 102% in test [5] (setting [7]).
Regarding `CCCCCCCCC/C(=N\O)c1ccccn1`, the GFP response vs DMSO in test [1] is 85% (inactive); in test [1] (setting [6]) it was 81.4%; in test [1] (setting [7]), 82.6%; in test [3], 108% (inactive). For the same compound, the results for the GFP response relative to DMSO in test [2], in test [2] (setting [8]) and in test [2] (setting [9]) were 214% (active), 170% and 213%, respectively. Also, the GFP response, % of DMSO in test [4] was 89.3% (inactive); in test [5], 97.2% (inactive); in test [5] (setting [6]) it was 90.5%; in test [5] (setting [7]), 97.1%.
In the case of `Cc1nc(Sc2ccc(Cl)cc2)c(C#N)c(C)c1[N+](=O)[O-]`, the GFP response vs DMSO in test [1] is 100% (inactive); in test [1] (setting [6]) it was 100%; in test [1] (setting [7]), 98.2%; in test [3], 108% (inactive). The GFP response relative to DMSO in test [2] was 91.8% (inactive); in test [2] (setting [8]), 94.4%; in test [2] (setting [9]), 91.3%. The GFP response, % of DMSO is 94.3% (inactive) in test [4], 104% (inactive) in test [5], 105% in test [5] (setting [6]) and 103% in test [5] (setting [7]).
For the compound `Cc1ccc(S(=O)(=O)Nc2cc(Cl)c(O)c3ncccc23)cc1`, the GFP response vs DMSO in test [1] was 95.2% (inactive); in test [1] (setting [6]), 94.2%; in test [1] (setting [7]) it was 97.1%; in test [3] it was 110% (inactive). Besides, the GFP response relative to DMSO is 122% (inactive) in test [2], 120% in test [2] (setting [8]) and 126% in test [2] (setting [9]). In addition, the GFP response, % of DMSO in test [4] is 91.2% (inactive); in test [5] it was 97.8% (inactive); in test [5] (setting [6]), 100%; in test [5] (setting [7]), 96.8%.
In the case of `CCCCn1c(-c2csc3c2CCCC3)n[nH]c1=S`, the GFP response vs DMSO in test [1] was 91.5% (inactive); in test [1] (setting [6]), 88.2%; in test [1] (setting [7]), 94.1%; in test [3] it was 93.3% (inactive). Besides, the values for the GFP response relative to DMSO in test [2], in test [2] (setting [8]) and in test [2] (setting [9]) were 122% (inactive), 117% and 128%, respectively. The GFP response, % of DMSO in test [4] was 95.6% (inactive); in test [5], 80.6% (inactive); in test [5] (setting [6]), 77.9%; in test [5] (setting [7]), 80.5%.
